Screening data deposited in PubChem BioAssay by several laboratories.
Shown are actives, neighbours in structure and some others; about 1.8% of the full set was active somewhere.
MsrA act: activators of bovine methionine sulfoxide reductase A; purified bovine MsrA, absorbance read-out; AID 602163; 360,000 tested, 0.3% active; activation, % at 10.6 µM; in the data active = activation above about 7.5%;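 note: 0% = vehicle and 100% = reference activator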
MT1-MMP act inh: MT1-MMP (human) activation inhibition. HT1080 RFP-PRO-GFP cells, GFP/RFP ratio fluorescence, overnight; percent of plate control window, DMSO zero. 360,000 tested, 0.061% active. GFP/RFP ratio change, % at 20 µM;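 active = GFP/RFP ratio change of at least 30% with cell ATP level not reduced by more than half and red fluorescence within 50% of control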
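Test system: HT1080 cells expressing an RFP-PRO-GFP fluorescent reporter construct / Compound dosing: single-point 20 µM compound, 1% DMSO / Schedule: cells overnight before dosing, compound overnight, 37 °C, 5% CO2 / Evaluation: GFP/RFP fluorescence ratio / Control set: DMSO and RFP-L50D-GFP cell wells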
beta cell repl: inducers of beta-cell replication in MIN6 cells; MIN6 cells proliferation, ATPlite luminescence, 48 h; cells starved in 0.2% serum; 100% = growth in 10% serum; proliferation, % at 10 µM; 330,000 tested, 0.29% active; AID 2380;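 active = compounds whose signal lies at least 3.5 SD above the mean of all wells on their plate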;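 note: 0% = DMSO-treated cells in low-serum medium and 100% = 10% serum control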
DAGLB inhibitor: diacylglycerol lipase beta (human) inhibition; Q8NCG7; HEK293T DAGLB membrane lysate, EnzChek fluorogenic substrate; inhibition, % at 5.17 µM; 340,000 tested, 0.059% active; AID 504411; in the data active = inhibition above about 34%;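 note: 0% = enzyme with vehicle and 100% = wells lacking enzyme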
Target sequence (Q8NCG7 whole entry, looked up): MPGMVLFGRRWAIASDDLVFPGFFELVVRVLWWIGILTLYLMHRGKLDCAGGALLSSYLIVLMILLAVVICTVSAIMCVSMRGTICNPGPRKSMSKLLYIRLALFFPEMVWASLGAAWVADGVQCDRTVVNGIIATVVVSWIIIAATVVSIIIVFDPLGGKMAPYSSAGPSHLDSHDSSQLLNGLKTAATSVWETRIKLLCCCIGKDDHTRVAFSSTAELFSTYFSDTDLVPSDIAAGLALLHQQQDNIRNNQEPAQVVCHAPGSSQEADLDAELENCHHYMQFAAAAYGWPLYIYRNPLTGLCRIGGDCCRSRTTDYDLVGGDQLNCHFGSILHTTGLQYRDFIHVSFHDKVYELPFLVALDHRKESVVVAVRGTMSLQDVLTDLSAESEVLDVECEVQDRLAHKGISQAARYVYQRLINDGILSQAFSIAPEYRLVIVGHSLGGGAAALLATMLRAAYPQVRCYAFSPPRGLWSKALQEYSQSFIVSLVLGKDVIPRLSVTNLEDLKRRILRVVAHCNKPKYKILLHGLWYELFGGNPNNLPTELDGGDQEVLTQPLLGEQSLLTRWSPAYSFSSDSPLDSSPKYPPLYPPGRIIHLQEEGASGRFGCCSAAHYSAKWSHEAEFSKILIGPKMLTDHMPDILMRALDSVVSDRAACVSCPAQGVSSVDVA
SKN-1 inh: inhibitors of C. elegans SKN-1; C. elegans VP596 Pgst-4::GFP/RFP ratio, acrylamide-induced, 24 h; inhibition, % at 21.8 µM; 360,000 tested, 0.49% active; AID 624304;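 active = interference check ratio from 0.5 to 1.5 plus GFP to RFP signal ratio inhibition reaching or exceeding a fixed threshold, cut at about 30% in these data, passing the limit was not always enough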
MsrA inhibitor: inhibits bovine methionine sulfoxide reductase A; purified bovine MsrA, absorbance read-out; inhibition, % at 15.5 µM; 360,000 tested, 0.75% active; AID 651718; in the data active = inhibition above about 4.5%;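 note: 0% = vehicle wells with enzyme and 100% = reference inhibitor wells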
Numbers without * were called inactive; / = no result given.

SMILES | MsrA act | MT1-MMP act inh | beta cell repl | DAGLB inhibitor | SKN-1 inh | MsrA inhibitor
Cc1cc(C)c(-n2c(SCC(=O)N3CCOCC3)n[nH]c2=O)c(C)c1 | -10 | 1 | -3 | -3 | 9 | -1
CCCn1c(NC(=S)Nc2ccccc2)nc2ccccc21 | -2 | 6 | 0 | 7 | 7 | 3
CC(C)CCNC(=O)NC(=O)COc1c(F)c(F)cc(F)c1F | -1 | 3 | -2 | -6 | 60* | 1
O=C(O)c1ccc2c(c1)CCCN2 | -3 | -3 | -1 | / | 38* | 1
C/C(=N\NS(=O)(=O)c1ccc([N+](=O)[O-])cc1)c1ccc(NC(=O)c2ccco2)cc1 | -4 | 3 | -2 | 1 | -8 | 4.6*
Cc1nn(C)c(C(=O)NC2C3CC4CC(C3)CC2C4)c1Cl (stereo not drawn) | -3 | 3 | 7.7* | -6 | 16 | -1
CCOc1ccccc1CNc1ccc(O)cc1 | 0 | 17 | / | 6 | 42* | 0
CN(C)c1ccc(/C=N/NC2=NS(=O)(=O)c3ccccc32)cc1 | -3 | -3 | -1 | 1 | 39* | 5
COc1cc(/C=C(\C#N)c2nnc(N3CCOCC3)n2-c2ccccc2)ccc1O | -10 | -6 | 3 | -2 | 4 | 4.6*
CCC(=O)NCCn1c(C)cc2ccccc21 | -3 | 5 | -4 | 2 | 39* | /
COc1ccccc1N=Nc1c(O)[nH]c2ccc(Br)cc12 | -2 | -41 | 1 | -1 | 50* | 2
CSc1cccc(NC(=O)c2cccc3cccnc23)c1 | -5 | -3 | -1 | -3 | 65* | 1
O=C(Nc1ccccc1Oc1ccccc1)c1cccs1 | -2 | -1 | -3 | -6 | 42* | -1
O=C(N[C@H](Cc1ccccc1)C(=O)N1CCN(Cc2ccccn2)CC1)[C@H]1O[C@@H](n2ccc(=O)[nH]c2=O)[C@H](O)[C@@H]1O | / | / | / | / | / | -1
O=C(N/N=C/c1ccc(O)cc1)c1ccncc1 | 0 | -3 | 0 | 0 | -1 | 2
O=C(Nc1ccccc1)c1cnc[nH]1 | -14 | 0 | -3 | -4 | 31* | 1
COCC(=O)N(C)[C@H]1C[C@H]2c3[nH]c4ccccc4c3CCN2C(=O)[C@H]1[C@H](C)O | -1 | -1 | / | -1 | 24 | 1
Oc1oc(-c2ccco2)nc1C=Nc1cccc(Cl)c1 | -9 | -2 | 0 | 15 | 6 | 1
CN(C)c1oc(-c2ccco2)nc1C#N | -1 | 4 | -2 | -5 | 59* | 2
COC(=O)c1[nH]c2ccccc2c1NC(=O)C(C)N1CCOCC1 (stereo not drawn) | -12 | -4 | 0 | -5 | 38* | 0
COC(=O)c1cc2c(c3c4ccccc4n(S(=O)(=O)c4ccc(OC)cc4)c13)C(=O)N(Cc1ccccc1OC)C2 | / | / | / | / | / | 0
COc1cc(/C=N/NC(=O)c2ccc(=O)[nH]n2)ccc1O | -7 | 6 | 0.0* | 2 | -8 | 4
CCOc1ccc(-c2nn(-c3ccccc3)cc2/C=C(\C#N)S(=O)(=O)c2ccccc2)cc1C | -4 | 9 | -2 | -2 | 41* | -1
COc1ccc(-c2noc3c2-c2nc(-c4ccc(C)cc4)sc2CC3)cc1 | 1 | -1 | -5 | -6 | -6 | -1
CN(C(=O)c1cccc(NC(=O)Cc2ccc(NC(=O)C3CCCN(C(=O)c4ccccc4)C3)cc2)c1)C1CC1 (stereo not drawn) | / | / | / | / | / | 0
SMILES | MsrA act | MT1-MMP act inh | beta cell repl | DAGLB inhibitor | SKN-1 inh | MsrA inhibitor
Cc1oc2c(c(C)nn2-c2ccccc2)c(=O)c1Cl | / | / | / | / | / | 1
Cc1ccc(NC(=O)c2cc(-c3ccco3)on2)cc1C | 0 | -6 | -1 | -9 | 36* | -1
c1ccc(CN2CCCC3CC2c2ccccc23)cc1 (stereo not drawn) | / | / | / | / | / | 1
Cc1ccc(C)c(NC(=O)c2cc3ccccc3o2)c1 | 0 | -7 | -3 | -7 | 40* | 1
O=S(=O)(c1ccc(C(F)(F)F)cc1)N1CCCc2nc(-c3ccc(F)cc3)ccc21 | / | / | / | / | / | 0
C=CCc1c(C)nc2cc(-c3ccc(C)cc3)[nH]n2c1=O | -5 | -4 | -5 | -1 | 5 | 0
CN1CCN(C(=O)/C(=C/c2ccc(N(C)C)cc2)NC(=O)c2ccccc2)CC1 | -4 | -1 | 3 | 2 | -5 | 4.6*
Cc1cccn2c(=O)c(C=O)c(N3CCCCCC3)nc12 | -2 | -6 | -1 | -1 | 37* | /
Clc1ncc(CSc2ccccc2)s1 | -1 | 0 | 0 | -6 | 39* | 0
O=C(COC(=O)c1cc(-c2ccc(Cl)s2)nc2ccccc12)NCc1ccco1 | -3 | -4 | -1 | 6 | 1 | 4.6*
O=C(COC(=O)C12CC3CC(CC(O)(C3)C1)C2)Nc1cccc(Br)c1 | -2 | 1 | 0 | -2 | 38* | -1
CCn1nc(CCC(=O)O)c2ccccc2c1=O | -4 | -6 | -1 | 0 | 41* | 0
Cc1c(CC(=O)NCC(=O)O)c(=O)oc2cc3c(cc12)CCC(C)(C)O3 | -4 | / | -1 | -2 | 4 | 4.6*
C[C@H](CO)N1C[C@H](C)[C@@H](CN(C)C(=O)Nc2cccc(C(F)(F)F)c2)OCc2cn(nn2)CCCC1=O | / | / | / | / | / | 0
CCOc1cc(CNC2CCCC2)cc(Cl)c1OCc1ccc(F)cc1 | -4 | -14 | -4 | -1 | 75* | -1
COCCN1C(=O)[C@H]2C[C@@]13O[C@H](C1CCCCC1)N=C3CC1c3ccccc3C[C@@]12C (stereo partly drawn) | / | / | / | / | / | 1
O=c1cc(-c2ccccc2)c2c([nH]1)CCCC2 | -1 | -5 | / | 2 | -1 | 2
O=C(Nc1ccc(Cl)cc1Cl)c1ccc(Br)o1 | -3 | 1 | 0 | -8 | 36* | 1
COc1ccc(N=C2C(=O)N3c4c(cccc42)C(C)=CC3(C)C)cc1 | -7 | 2 | 0 | 6 | -2 | 0
COC(=O)C1=C(C)N(CC(C)C)C(=S)NC1c1cccc(F)c1 (stereo not drawn) | / | / | / | / | / | 1
CCOC(=O)CN1CC23C=CC(O2)C(C(=O)NCc2ccc(C)cc2)C3C1=O (stereo not drawn) | -2 | 1 | -4 | 0 | -3 | 0
CC(=O)Nc1sc(/C(C#N)=C\c2cccc(Cl)c2)nc1-c1ccc(C)cc1 | -1 | -2 | / | -76 | 35* | -1
c1ccc(-c2noc(-c3ccncc3)n2)nc1 | -4 | 3 | -3 | 0 | -8 | 1
COc1cc2sc(-c3ccc(S(C)(=O)=O)cc3)c(C(=O)NCc3ccc(C)o3)c2cc1OC | -5 | 4 | 4 | 4 | -14 | 4
Cc1ccc(S(=O)(=O)N2CCC(NC(=O)C3CCCCC3)CC2)cc1 | -1 | 1 | 0 | -4 | -5 | -1
CCCCn1c(SCC(=O)Nc2oc(C)c3c(C)n[nH]c(=O)c23)nc2cc(S(N)(=O)=O)ccc21 | -2 | 3 | -1 | 4 | 1 | 0
